Laboratory results from article PMC3042207 (British Journal of Pharmacology, 2011).
Several values for one entry are separate records, joined by “and”; a condition that tells them apart may be missing. Identical values can stand only once.

What was measured:
UGT 1A3 = target: T1, UGT 1A3 (Homo sapiens, UniProt P35503); test: Glucuronidation of 4-HPR by UGT 1A3 supersomes; type: in vitro ADME; conditions: UGT 1A3, 1 mg·mL^−1; 4-HPR 0-2000 µM, 3 h
T1 sequence (P35503 29-534): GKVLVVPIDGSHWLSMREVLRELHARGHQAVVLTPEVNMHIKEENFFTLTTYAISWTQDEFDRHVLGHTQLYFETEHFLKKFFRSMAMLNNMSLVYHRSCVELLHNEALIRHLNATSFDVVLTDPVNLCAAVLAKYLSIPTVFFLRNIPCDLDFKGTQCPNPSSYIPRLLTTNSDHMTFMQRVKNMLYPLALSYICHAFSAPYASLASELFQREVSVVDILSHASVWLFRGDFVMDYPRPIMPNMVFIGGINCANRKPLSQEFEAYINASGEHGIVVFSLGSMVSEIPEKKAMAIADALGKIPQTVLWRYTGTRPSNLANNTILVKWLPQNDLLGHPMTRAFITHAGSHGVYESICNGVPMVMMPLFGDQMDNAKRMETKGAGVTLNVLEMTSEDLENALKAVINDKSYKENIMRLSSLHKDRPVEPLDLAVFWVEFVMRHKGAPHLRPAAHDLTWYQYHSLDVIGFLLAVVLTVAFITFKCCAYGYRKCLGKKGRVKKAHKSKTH

[1] = system: human liver microsomes (HLM); test: Formation of 4-MPR from 4-HPR by HLM with SAM; type: in vitro ADME; conditions: HLM 0.5 mg·mL^−1, 0–100 µM 4-HPR, 0.2 mM SAM, 3 h
individual human CYPs = type: in vitro ADME; conditions: CYPs 3A4, 3A5 and 2C8 supersomes
Procedure, shortened: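 Reactions are stopped with acetonitrile and the 4′-hydroxy metabolite is measured by HPLC. With no authentic standard, Vmax is given in peak area units·min−1. Values are mean ± SD of at least three experiments.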

[2] = system: human intestinal microsomes (HIM); test: Glucuronidation of 4-HPR by human intestinal microsomes; type: in vitro ADME; conditions: HIM, 1 mg·mL^−1; 4-HPR 0-2000 µM, 3 h
Procedure, shortened: (§1)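 Intestinal or liver microsomes at 1 mg·mL−1 are incubated with 0–2000 µM substrate (13 levels) for 3 h at 37°C. The buffer is 50 mM Tris-HCl, pH 7.5, with alamethicin 25 µg·mL−1, 8 mM MgCl2, 2 mM UDP-glucuronic acid and 0.25% methanol. Reactions are started with enzyme and stopped with ice-cold acetonitrile. The glucuronide is quantified by C18 HPLC, with identity confirmed by β-glucuronidase. Vmax is in peak area units·min−1; mean ± SD of three independent experiments.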

[3] = as above; type: in vitro ADME; conditions: human, human intestinal microsomes, pH 7.5
Procedure, shortened: as §1

[4] = system: human liver microsomes (HLM); test: Oxidative metabolism of 4-HPR by human liver microsomes; type: in vitro ADME; conditions: 4-HPR 0-20 µM, 3 h, HPLC, mean ± SD, n≥3
Procedure, shortened: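 Termination is with ice-cold acetonitrile, then centrifugation at 10 000× g. The 4′-hydroxy and 4′-oxo metabolites are resolved by reversed-phase HPLC with photodiode-array detection. Vmax is derived from formation rates; mean ± SD, n ≥ 3.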

[5] = system: human liver microsomes (HLM); test: Glucuronidation of 4-HPR by human liver microsomes; type: in vitro ADME; conditions: HLM, 1 mg·mL^−1; 4-HPR 0-2000 µM, 3 h
Procedure, shortened: as §1

[6] = Glucuronidation of 4-HPR by human liver microsomes; type: in vitro ADME; conditions: human, human liver microsomes, pH 7.5
Procedure, shortened: as §1

UGT 1A1 = target: T2, UGT 1A1 (Homo sapiens, UniProt P22309); test: Glucuronidation of 4-HPR by UGT 1A1 supersomes; type: in vitro ADME; conditions: UGT 1A1, 1 mg·mL^−1; 4-HPR 0-2000 µM, 3 h
T2 sequence (P22309 26-533): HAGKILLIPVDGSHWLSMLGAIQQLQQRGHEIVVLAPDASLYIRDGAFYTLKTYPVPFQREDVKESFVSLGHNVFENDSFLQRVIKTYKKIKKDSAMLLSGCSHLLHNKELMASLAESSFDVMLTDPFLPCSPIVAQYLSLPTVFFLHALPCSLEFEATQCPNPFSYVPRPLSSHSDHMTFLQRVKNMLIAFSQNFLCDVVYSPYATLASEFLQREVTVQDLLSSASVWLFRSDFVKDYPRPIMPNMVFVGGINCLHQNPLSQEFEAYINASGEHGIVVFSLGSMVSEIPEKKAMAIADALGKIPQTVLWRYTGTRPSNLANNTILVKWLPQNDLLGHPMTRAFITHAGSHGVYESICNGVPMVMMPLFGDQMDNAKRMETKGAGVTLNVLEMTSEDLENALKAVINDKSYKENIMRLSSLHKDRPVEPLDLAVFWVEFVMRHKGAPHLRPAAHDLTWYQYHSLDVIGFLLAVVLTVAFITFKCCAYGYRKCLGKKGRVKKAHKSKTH

UGT 1A6 = target: T3, UGT 1A6 (Homo sapiens, UniProt P19224); test: Glucuronidation of 4-HPR by UGT 1A6 supersomes; type: in vitro ADME; conditions: UGT 1A6, 1 mg·mL^−1; 4-HPR 0-2000 µM, 3 h
T3 sequence (P19224 27-532): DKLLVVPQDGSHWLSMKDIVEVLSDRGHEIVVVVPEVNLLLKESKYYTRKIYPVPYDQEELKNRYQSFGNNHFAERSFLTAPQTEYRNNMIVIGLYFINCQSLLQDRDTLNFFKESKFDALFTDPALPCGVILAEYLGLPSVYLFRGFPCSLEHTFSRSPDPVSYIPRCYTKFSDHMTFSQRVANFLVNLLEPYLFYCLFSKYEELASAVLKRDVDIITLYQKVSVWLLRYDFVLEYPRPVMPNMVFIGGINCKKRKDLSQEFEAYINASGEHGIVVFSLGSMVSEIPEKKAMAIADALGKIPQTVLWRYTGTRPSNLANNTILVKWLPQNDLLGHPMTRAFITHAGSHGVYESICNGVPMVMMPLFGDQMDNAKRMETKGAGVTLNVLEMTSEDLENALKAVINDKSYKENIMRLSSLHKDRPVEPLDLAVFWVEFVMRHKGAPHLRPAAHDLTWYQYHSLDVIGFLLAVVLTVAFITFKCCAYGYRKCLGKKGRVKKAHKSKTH

[7] = mouse model; ref Maurer et al., 2007; cited from earlier work

## CC1=C(/C=C/C(C)=C/C=C/C(C)=C/C(=O)Nc2ccc(O)cc2)C(C)(C)CCC1 [4-HPR, fenretinide]
UGT 1A3
  Vmax, 4-HPR glucuronide formation: 317 ± 18 peak area U·min^−1
  Vmax, 4-HPR glucuronide formation, per pmol UGT: 2.11 peak area U·min^−1·pmol^−1 UGT and 2.11 ± 0.12 peak area U·min^−1·pmol^−1 UGT
[1]; calculated
  Vmax, 4-MPR formation: 823 peak U·min^−1
[1]; read-out: Km, 4-MPR formation
  Km: 236 µM
Individual human CYPs
  Vmax, 4′-OH 4-HPR production, range over supersomes expressing individual CYPs: 115–282 peak area U·min^−1
[2]
  Vmax, 4-HPR glucuronide formation: 418 ± 38 peak area U·min^−1
[3]
  Km at 3 h: 1210 ± 202 µM
[4]
  Vmax, 4′-OH 4-HPR formation: 28 peak area U·min^−1 and 28 ± 6 peak area U·min^−1
  Vmax, 4′-oxo 4-HPR formation: 131 peak area U·min^−1 and 131 ± 14 peak area U·min^−1
[5]
  Vmax, 4-HPR glucuronide formation: 679 ± 39 peak area U·min^−1
[6]
  Km at 3 h: 540 ± 69 µM
UGT 1A1
  Vmax, 4-HPR glucuronide formation: 577 ± 34 peak area U·min^−1
  Vmax, 4-HPR glucuronide formation, per pmol UGT: 0.62 peak area U·min^−1·pmol^−1 UGT and 0.62 ± 0.04 peak area U·min^−1·pmol^−1 UGT
UGT 1A6
  Vmax, 4-HPR glucuronide formation: 124 ± 6 peak area U·min^−1
  Vmax, 4-HPR glucuronide formation, per pmol UGT: 0.02 peak area U·min^−1·pmol^−1 UGT and 0.02 ± 0.001 peak area U·min^−1·pmol^−1 UGT
[7]
  increase of plasma concentrations, lipid matrix vs oil-based capsules: up to seven-fold
